In ChEMBL document CHEMBL1122774, “Tri- and tetrapeptide analogues of kinins as potential renal vasodilators” (J Med Chem, 1984):
Square brackets hold non-standard residues; d marks the D form. Peptide text beside a SMILES is read from it. * marks the point of attachment. ξ: configuration not given here. Butanoyl(4-(4-HOPh)) = O=C(CCCc1ccc(O)cc1)*; ξαMeY = CC(N)(Cc1ccc(O)cc1)C(=O)O; ξαMeF = CC(N)(Cc1ccccc1)C(=O)O; Bz = O=C(c1ccccc1)*

How the values were obtained:
Canis familiaris [1] = experiment: In vivo percent change in canine heart rate at 30 ug/Kg/min.; type: functional, Canis lupus familiaris
Outline: (§1)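 Primary screen in anesthetized dogs (7-17 kg). Drug infused separately at 3, 30 and 300 µg/(kg min), each infusion lasting 5 min, at about 15-min intervals. Read-outs are renal blood flow, mean arterial blood pressure, heart rate, and RVR (MABP / mean RBF), as percent change. Significance thresholds are defined per number of dogs; n = 1-3 dogs.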

Canis familiaris [2] = experiment: In vivo percent change in canine renal blood flow (RBF) at 3 ug/Kg/min.; type: functional, Canis lupus familiaris, Kidney; outline: as §1
Canis familiaris [3] = experiment: In vivo percent change in canine renal vascular resistance (RVR) at 3 ug/Kg/min.; type: functional, Canis lupus familiaris; outline: as §1
Canis familiaris [4] = experiment: In vivo percent change in canine renal vascular resistance (RVR) at 300 ug/Kg/min.; type: functional, Canis lupus familiaris; outline: as §1
[5] = Average max percent decrease in RVR (renal vascular resistance) was determined.
Outline: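 Secondary protocol in anesthetized dogs. Drug given as iv infusion at progressively increasing rates, each dose level for 5 min. The maximum effect is taken as the largest percent decrease in renal vascular resistance (RVR) reached with the compound. RVR is calculated as mean arterial blood pressure / mean renal blood flow.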

Canis familiaris [6] = experiment: In vivo percent change in canine heart rate at 3 ug/Kg/min.; type: functional, Canis lupus familiaris; outline: as §1
Canis familiaris [7] = experiment: Renal vasodilator activity in anesthetized dogs and percent change in mean arterial blood pressure (MABP) was determined at 3 ug/Kg/min; type: functional, Canis lupus familiaris; outline: as §1
Canis familiaris [8] = experiment: In vivo percent change in canine mean arterial blood pressure (MABP) at 300 ug/Kg/min.; type: functional, Canis lupus familiaris; outline: as §1
[9] = Ratio of ED30 of iliac vascular resistant (IVR) to the ED15 of RVR (renal vascular resistance); type: functional
Outline: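 Anesthetized dogs in the secondary cumulative-infusion protocol, each dose level 5 min. Selectivity ratio is the dose giving a 30% change in iliac vascular resistance divided by the RVR ED15, the cumulative dose decreasing renal vascular resistance by 15%.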

Canis familiaris [10] = experiment: In vivo percent change in canine renal blood flow (RBF) at 300 ug/Kg/min.; type: functional, Canis lupus familiaris, Kidney; outline: as §1
Canis familiaris [11] = experiment: In vivo percent change in canine heart rate at 300 ug/Kg/min.; type: functional, Canis lupus familiaris; outline: as §1
Canis familiaris [12] = experiment: In vivo percent change in canine mean arterial blood pressure (MABP) at 30 ug/Kg/min.; type: functional, Canis lupus familiaris; outline: as §1
Canis familiaris [13] = experiment: In vivo percent change in canine renal blood flow (RBF) at 30 ug/Kg/min.; type: functional, Canis lupus familiaris, Kidney; outline: as §1
[14] = Ratio of ED20 of MABP (mean arterial blood pressure) to the ED15 of RVR ( renal vascular resistance).; type: functional
Outline: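 Anesthetized dogs in the secondary cumulative-infusion protocol, each dose level 5 min. Selectivity ratio is the dose giving a 20% change in mean arterial blood pressure divided by the cumulative dose lowering renal vascular resistance 15% (RVR ED15).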

Canis familiaris [15] = experiment: Compound was evaluated for renal vasodilator activity and represented as ED15 (intravenous administration); type: functional; conditions: Canis lupus familiaris
Outline: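 Secondary protocol in anesthetized dogs with iv infusion at progressively increasing rates, each level infused 5 min. Potency is the cumulative dose (µg/kg) that lowered renal vascular resistance (MABP / mean RBF) by 15%. Minimum change needed for significance (p = 0.95) is 16% for RVR.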

Canis familiaris [16] = experiment: In vivo percent change in canine renal vascular resistance (RVR) at 30 ug/Kg/min.; type: functional, Canis lupus familiaris; outline: as §1
Canis familiaris [17] = experiment: In vivo percent change in renal blood flow at 30 ug/Kg/min.; type: functional, Canis lupus familiaris, Kidney; outline: as §1
Canis familiaris [18] = experiment: Renal vasodilator activity in anesthetized dogs and percent change in renal vascular resistance (RVR) was determined at 30 ug/Kg/min; type: functional, Canis lupus familiaris; outline: as §1
Canis familiaris [19] = experiment: In vivo percent change in canine mean arterial blood pressure (MABP) at 3 ug/Kg/min.; type: functional, Canis lupus familiaris; outline: as §1

Compound	Decrease [5] [%]	Change (Canis familiaris [1]) [%]	Change (Canis familiaris [2]) [%]	Change (Canis familiaris [3]) [%]	Change (Canis familiaris [4]) [%]	Change (Canis familiaris [6]) [%]	Change (Canis familiaris [7]) [%]	Change (Canis familiaris [8]) [%]	Ratio [9]	Change (Canis familiaris [10]) [%]	Change (Canis familiaris [11]) [%]	Change (Canis familiaris [12]) [%]	Change (Canis familiaris [13]) [%]	Ratio [14]	ED15 (Canis familiaris [15]) [mg/kg]	Change (Canis familiaris [16]) [%]	Change (Canis familiaris [17]) [%]	Change (Canis familiaris [18]) [%]	Change (Canis familiaris [19]) [%]
COc1ccc(CC(C)(NC(=O)[C@@H]2CCCN2C(=O)CCCc2ccccc2)C(=O)N[C@@H](CCCN=C(N)N)C(=O)O)cc1OC (some centres undefined)	–	1	7.5	-8.5	-7	4.5	-2	-2	–	5	2.5	-1	–	–	–	-8.5	8.5	–	–
CC(Cc1ccc(O)cc1)(NC(=O)[C@@H]1CCCN1C(=O)CCCc1ccc(O)cc1)C(=O)NCC(=O)N1CCC[C@H]1C(=O)O (some centres undefined) ({Butanoyl(4-(4-HOPh))}-P[ξαMeY]GP-OH)	13	0	4	-6	-5.9	-7	–	3	–	9	-1.5	1	–	–	–	–	0.5	-0.5	-2
CC(Cc1ccccc1)(NC(=O)[C@@H]1CCCN1C(=O)c1ccccc1)C(=O)N1CCC[C@H]1C(=O)O (some centres undefined) (Bz-Pro-[ξαMeF]-Pro-OH)	–	-6	4	-4	-4	3	–	-4	–	0	0	-5	–	–	–	-5	0	–	0

Second part, led by results:

Decrease [5] [%]	Compound	Change (Canis familiaris [1]) [%]	Change (Canis familiaris [2]) [%]	Change (Canis familiaris [3]) [%]	Change (Canis familiaris [4]) [%]	Change (Canis familiaris [6]) [%]	Change (Canis familiaris [7]) [%]	Change (Canis familiaris [8]) [%]	Ratio [9]	Change (Canis familiaris [10]) [%]	Change (Canis familiaris [11]) [%]	Change (Canis familiaris [12]) [%]	Change (Canis familiaris [13]) [%]	Ratio [14]	ED15 (Canis familiaris [15]) [mg/kg]	Change (Canis familiaris [16]) [%]	Change (Canis familiaris [17]) [%]	Change (Canis familiaris [18]) [%]	Change (Canis familiaris [19]) [%]
19	CC(Cc1ccccc1)(NC(=O)[C@@H]1CCCN1C(=O)CC12CC3CC(CC(C3)C1)C2)C(=O)N[C@@H](CCCN=C(N)N)C(=O)O (some centres undefined)	0.5	13	-11.5	21.5	3.5	-0.5	3	0	-14	2	1	0.5	>84	0.072	-0.5	–	–	–
21	H-FSPFR-OH	–	–	–	–	–	–	–	–	–	–	–	–	–	–	–	–	–	–
